# This is a sample that favours compounds with a hit; in the whole collection about 2.2% have one here.
# Hck Nef HTS: inhibitors of Nef-activated human Hck kinase, primary screen, biochemical, Z-Lyte FRET, 384-well, Hck-YEEI | Tyrosine-protein kinase HCK (Homo sapiens), P08631 | Recombinant Hck-YEEI plus Nef, Z-Lyte FRET kinase assay | inhibition, % at 20 µM | 220,000 compounds, 0.68% hits;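 active = Hck-Nef kinase inhibition above about 50%, limit read from the data; inactive = inhibition below that limit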;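 also: 0% = DMSO with Hck plus Nef and 100% = Hck alone without Nef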
# 14-3-3 Bad inh: inhibitors of 14-3-3 zeta/Bad binding, primary screen, biochemical, TR-FRET, bovine 14-3-3 zeta | 14-3-3 protein zeta/delta (Bos taurus), P63103 | TR-FRET 14-3-3zeta/Dy647-pBad peptide displacement, 1 h | inhibition, % at 21.7 µM | 220,000 compounds, 0.71% hits | AID 781, 2007;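 active = inhibition above about 70%, limit read from the data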;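 also: 0% = full 14-3-3 plus peptide FRET controls and 100% = background without 14-3-3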
# Runt-CBFb FRET: inhibitors of RUNX1 Runt–CBFb binding, primary screen, biochemical, FRET, Cerulean-Runt, Venus-CBFb, uHTS; 220,000 compounds, 0.46% hits; inhibition, % at 20 µM; AID 1496, 2009; Cerulean-Runt/Venus-CBFb FRET ratio 530/480, 1 h;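 active = inhibition over about 50% at 20 µM in the single-dose screen, limit read from the data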;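 also: 0% = DMSO wells and 100% = excess unlabeled CBFb competitor control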
# Target sequence (Q01196 whole entry, looked up): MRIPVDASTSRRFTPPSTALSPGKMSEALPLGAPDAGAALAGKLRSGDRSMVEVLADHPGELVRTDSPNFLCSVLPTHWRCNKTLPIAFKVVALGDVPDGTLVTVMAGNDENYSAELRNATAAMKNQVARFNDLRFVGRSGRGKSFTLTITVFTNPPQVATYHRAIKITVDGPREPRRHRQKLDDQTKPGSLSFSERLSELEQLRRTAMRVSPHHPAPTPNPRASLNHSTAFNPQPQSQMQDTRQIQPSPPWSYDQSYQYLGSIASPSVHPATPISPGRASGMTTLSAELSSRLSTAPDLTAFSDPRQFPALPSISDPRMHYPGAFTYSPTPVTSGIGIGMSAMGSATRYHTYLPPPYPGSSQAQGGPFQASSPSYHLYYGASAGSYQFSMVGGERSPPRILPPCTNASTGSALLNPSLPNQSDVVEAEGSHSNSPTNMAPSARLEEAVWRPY
# Target sequence (Q13951 whole entry, looked up): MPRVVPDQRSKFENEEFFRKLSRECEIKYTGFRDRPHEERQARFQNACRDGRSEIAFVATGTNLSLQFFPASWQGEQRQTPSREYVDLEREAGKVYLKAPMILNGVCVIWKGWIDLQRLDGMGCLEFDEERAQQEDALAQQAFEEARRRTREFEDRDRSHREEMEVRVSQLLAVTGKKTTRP
#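 Doses: 20 µM compound in 1% DMSO | Material: Cerulean-labeled Runt domain protein | Amount: Each fluorescent fusion protein 100 nM | Schedule: Two 1 h room-temperature incubations shielded from light | Measured by: FRET fluorescence | Evaluation: Loss of energy transfer signal | Controls: Unlabeled CBFb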
# Tb hexokinase: Trypanosoma brucei hexokinase 1 inhibitors, primary screen, biochemical, G6PDH-coupled NADH absorbance, MLSCN library | hexokinase 1 [Trypanosoma brucei] | recombinant TbHK1, G6PDH-coupled NADH A340 | inhibition, % at 10 µM | 220,000 compounds, 0.11% hits | AID 1430, 2008;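 active = inhibition of 50% or more in the single-dose primary screen; inactive = inhibition below 50%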
# RanGTP-Imp inh: inhibitors of RanGTP-importin-beta interaction, primary screen, biochemical, FRET, CFP-Ran, YFP-importin-beta, homogeneous; cell-free CFP-Ran/YFP-importin-beta FRET ratio; inhibition, % (test concentration not listed); 300,000 compounds, 1.1% hits;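 active = more than half of the replicate wells show a fall in the fluorescence ratio signal beyond about 16%, limit read from the data, passing the limit was not always enough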;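 also: 0% = DMSO wells and 100% = Ran loaded with GDP instead of GTP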
# Runt-SMMHC FRET: inhibitors of RUNX1 Runt–CBFb-SMMHC binding, primary screen, biochemical, FRET, Cerulean-Runt, Venus-CBFb-SMMHC, uHTS | Cerulean-Runt/Venus-CBFb-SMMHC FRET ratio 530/480, 1 h | inhibition, % at 20 µM | 220,000 compounds, 0.74% hits;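 active = mean inhibition across duplicate retests at 20 µM reaching about 50%, limit read from the data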;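 also: 0% = DMSO wells and 100% = wells with excess untagged CBFb-SMMHC; inhibitors lower the FRET ratio by blocking Runt binding to CBFb-SMMHC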
# Hck Nef conf: retest of Hck:Nef kinase inhibitor hits, confirmation, biochemical, Z-Lyte FRET, 384-well, p-Tyr peptide counterscreen; shares compounds with Hck Nef HTS; Recombinant Hck-YEEI:Nef, Z-Lyte FRET kinase assay; calls only at 10 µM; 1,300 compounds, 28% hits; AID 463188, 2010;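 active = average inhibition of at least 50%, with Z-scores no higher than 3 in both the phospho-tyrosine peptide and fluorescence counterscreens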
# Starred values were filed as active, the others as inactive; i = inactive; ? = inconclusive; . = not tested or not shown; + = active, no number.
SMILES,Hck Nef HTS,14-3-3 Bad inh,Runt-CBFb FRET,Tb hexokinase,RanGTP-Imp inh,Runt-SMMHC FRET,Hck Nef conf
Cc1ccc(NC(=O)Cn2c(O)c(N=NC(=O)c3cc([N+](=O)[O-])ccc3O)c3ccccc32)cc1,68*,-2,-11,-9,-1,-21,+
NS(=O)(=O)c1ccc(CNC(=O)CNC(=O)c2ccc(F)cc2)cc1,.,.,.,.,0,.,.
C=CCn1cc(C(=O)NCCCOC)c(=O)c2cc(S(=O)(=O)N(CC)CC)ccc21,0,3,-6,-21,-2,-3,.
OCCCNc1cc(-c2ccnc(Nc3cccc(Cl)c3)n2)ccn1,85*,4,1,-24,-3,3,+
CCN(CC)CCNc1cc(C)c(C#N)c2nc3ccccc3n12,.,.,.,.,11,.,.
CCCN1C(=O)/C(=c2\sc3nc(=O)c(Cc4ccc(C)cc4)nn3c2=O)c2ccccc21,52*,-7,5,-23,3,-1,i
COc1cc(OC)cc(C(=O)N=c2sc3ccccc3n2C)c1,81*,-9,-4,-9,2,-6,i
O=C(O)C(O)Cc1c[nH]c2ccccc12 (stereo not given),0,3,0,0,.,2,.
CSc1ccc(/C=C(\C(=O)O)c2ccc(S(=O)(=O)N3CCCCC3)s2)cc1,2,6,9,-12,45*,26,.
O=C(CN1CC[n+]2c(-c3ccccc3)csc21)c1ccc(Br)cc1,67*,-4,5,-5,0,3,+
CC(C)CC[n+]1ccn(-c2nc3ccccc3nc2[N-]S(=O)(=O)c2ccc(Cl)cc2)c1,14,2,11,-4,30*,26,.
COc1ccc(CN2CCN(C(=O)C3CCC(CNS(=O)(=O)c4ccccc4)CC3)CC2)c(OC)c1OC (stereo not given),7,2,-1,-6,-1,1,.
Cc1ccc(-n2sc3ccccc3c2=O)cc1S(=O)(=O)N1CCCCC1,115*,50,-35,93*,3,22,+
O=C(O)c1ccc(S(=O)(=O)N2CCSCC2)cc1,.,.,.,.,2,.,.
Cc1cc(=O)n2c3ccccc3n(CC(O)CN3CCCCC3)c2c1C#N (stereo not given),1,-2,-1,-27,4,-1,.
COc1ccc(Br)cc1/C=N/Nc1cccc(C(=O)O)c1,-1,-3,2,-2,-2,2,.
O=c1c(-c2c(O)cc(O)c3c(=O)cc(-c4ccc(O)cc4)oc23)c(-c2ccc(O)cc2)oc2cc(O)cc(O)c12,66*,18,-2,-11,.,-4,i
COC(=O)C1=CN(Cc2cccs2)C=C(C(=O)OC)C1c1cccc(O)c1,42,-4,98*,-9,11,133*,.
NNc1nc2sc3c(c2c(=O)n1Cc1ccccc1)CCC3,35,-16,22,-5,-4,-7,.
CCC(C)c1ccc(S(=O)(=O)N2CCN(S(=O)(=O)c3ccc(NC(C)=O)cc3)CC2)cc1 (stereo not given),.,.,.,.,3,.,.
Cc1ccc(C(=O)NNc2nc3ccccc3nc2C(F)(F)F)cc1,0,-9,4,-5,3,-3,.
Cn1c(-c2ccc3c(c2)OCO3)cnc1NCc1cccc(O)c1,22,13,-4,9,5,3,.
Cc1ccc2nc(SCC(=O)c3c(C)[nH]c4ccccc34)[nH]c2c1,5,-6,-2,5,1,-4,.
Cc1ccc2occ(C3NC(C(=O)O)CS3)c(=O)c2c1 (stereo not given),83*,-15,6,28,-3,5,+
COc1ccc(CN(C(=O)c2ccco2)c2ccc(Br)cc2)cc1OC,0,6,-1,-4,0,-44,.
SMILES,Hck Nef HTS,14-3-3 Bad inh,Runt-CBFb FRET,Tb hexokinase,RanGTP-Imp inh,Runt-SMMHC FRET,Hck Nef conf
CCCSc1nc(N)c2c3c(sc2n1)CN(C)CC3,9,-2,6,-30,9,38,.
Cc1[nH]c2ccccc2c1C(=O)C(C)OC(=O)c1ccccc1NCCO (stereo not given),.,.,.,.,-3,.,.
CCN(C(=O)Cn1cnc2cc([N+](=O)[O-])ccc2c1=O)C1CCS(=O)(=O)C1 (stereo not given),21,-10,0,-12,14*,-15,.
Cc1ccc(S(=O)(=O)N2C(=O)CCC2C(=O)O/N=C(\N)c2cccc([N+](=O)[O-])c2)cc1 (stereo not given),.,.,.,.,0,.,.
CCOC(=O)c1c(NC(=O)CN(CC)CC)sc2c1CCN(C(=O)OCC)C2,2,-10,-6,-7,-2,-6,.
COC(=O)C/C(O)=C(/N=Nc1cccc(C(F)(F)F)c1)C(=O)OC,-5,-10,-6,-6,1,-7,.
Cc1nc(S/C(=C\c2ccc(OCc3ccccc3Cl)cc2)C(=O)O)n[nH]1,3,5,21,-6,.,-17,.
CC1CC(C)CN(S(=O)(=O)c2ccccc2[N+](=O)[O-])C1 (stereo not given),4,-6,0,9,-4,-3,.
CCN1CCN(c2nc3ccccn3c(=O)c2C=O)CC1,.,.,.,.,110*,.,.
O=C(Nc1nn[nH]n1)c1cc(-c2ccc(Cl)c(Cl)c2Cl)nc2ccccc12,119*,-7,2,8,3,-3,i
O=C(O)c1ccccc1-c1ccccc1C(=O)NCCCO,-1,2,-2,-4,5,-9,.
O=C(NNC(=S)NC(=O)c1ccccc1[N+](=O)[O-])c1ccc(Cl)cc1Cl,6,-19,6,-4,?,3,.
NC(=O)c1nn(-c2ccc(Oc3ccccc3)cc2)c(=O)cc1O,82*,-16,-1,1,-3,14,+
CC(C)OCCCNC(=O)C1CC(=O)N(CCc2ccccc2)C1 (stereo not given),.,.,.,.,5,.,.
Cc1nc(NC(=O)c2ccccc2)sc1-c1csc(Nc2cccc(F)c2)n1,1,71*,13,9,-1,10,.
CN(C)S(=O)(=O)c1ccc(Cl)c(NC(=O)COC(=O)C2CSC3(C)CCC(=O)N23)c1 (stereo not given),3,-32,-2,-1,0,1,.

# From PubChem BioAssay
